Measurements from ChEMBL document CHEMBL1250442, “Inhibiting gene expression at transcription start sites in chromosomal DNA with antigene RNAs” (Nat Chem Biol, 2005).
The source made the active and inactive calls. The rule behind the calls is not given here.

How the values were obtained:
[1] = test system: T47D; assay: Inhibition of PR-A gene expression in human T47D cells at 25 nM by syber green assay in presence of 10 nM estradiol; type: functional, cell-based
[2] = test system: T47D; assay: Inhibition of PR-B mRNA gene expression in human T47D cells at 100 nM by syber green assay; type: functional
In short: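 T47D cells in RPMI-1640 with 10% FBS, NEAA, insulin, 37 °C, 5% CO2. Plated two days before transfection without antibiotics. Oligofectamine-mediated duplex RNA transfection at 100 nM final, medium changed at 24 h, harvest five days post-transfection. Total RNA extracted with TRIzol. hPR mRNA quantified by SYBR Green qPCR: 50 °C 2 min, 95 °C 10 min, then 40 cycles of 95 °C 15 s / 60 °C 1 min.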

[3] = test system: T47D; assay: Inhibition of PR-A gene expression in human T47D cells at 25 nM by syber green assay; type: functional
In short: (§1)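 T47D cells plated at 80,000/well without antibiotics two days before Oligofectamine transfection with agRNA duplex (25 or 100 nM final); medium changed at 24 h, harvest day 5 unless stated otherwise. TRIzol total RNA; PR mRNA by real-time PCR with SYBR Green: 50 °C 2 min, 95 °C 10 min, 40 cycles 95 °C 15 s/60 °C 1 min.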

[4] = test system: T47D; assay: Inhibition of PR-B gene expression in human T47D cells at 25 nM by syber green assay in presence of 10 nM estradiol; type: functional, cell-based
[5] = test system: T47D; assay: Inhibition of PR-A mRNA gene expression in human T47D cells at 100 nM by syber green assay; type: functional; in short: as §1
[6] = test system: T47D; assay: Inhibition of PR-B gene expression in human T47D cells at 25 nM by syber green assay; type: functional; in short: as §1

SMILES | inhibition [1] | inhibition at 0.1 µM [2] [%] | inhibition at 0.025 µM [3] [%] | inhibition [4] | inhibition at 0.1 µM [5] [%] | inhibition at 0.025 µM [6] [%]
Cc1cn(CC(=O)N(CCNC(=O)CN(CCNC(=O)CN(CCNC(=O)CN(CCNC(=O)CN(CCNC(=O)CN(CCNC(=O)CN(CCNC(=O)CN(CCNC(=O)CN(CCNC(=O)CN(CCNC(=O)CN(CCNC(=O)CN(CCNC(=O)CN(CCNC(=O)CN(CCNC(=O)CN(CCNC(=O)CN(CCNC(=O)CN(CCNC(=O)CN(CCNC(=O)CN(CCNC(=O)CN(CCNC(=O)CN)C(=O)Cn2cnc3c(=O)[nH]c(N)nc32)C(=O)Cn2ccc(=O)[nH]c2=O)C(=O)Cn2ccc(=O)[nH]c2=O)C(=O)Cn2cnc3c(N)ncnc32)C(=O)Cn2cnc3c(=O)[nH]c(N)nc32)C(=O)Cn2cnc3c(N)ncnc32)C(=O)Cn2cnc3c(N)ncnc32)C(=O)Cn2cnc3c(N)ncnc32)C(=O)Cn2cnc3c(=O)[nH]c(N)nc32)C(=O)Cn2ccc(N)nc2=O)C(=O)Cn2ccc(=O)[nH]c2=O)C(=O)Cn2cnc3c(=O)[nH]c(N)nc32)C(=O)Cn2ccc(=O)[nH]c2=O)C(=O)Cn2ccc(N)nc2=O)C(=O)Cn2ccc(=O)[nH]c2=O)C(=O)Cn2cnc3c(=O)[nH]c(N)nc32)C(=O)Cn2cnc3c(=O)[nH]c(N)nc32)C(=O)Cn2ccc(N)nc2=O)C(=O)Cn2ccc(N)nc2=O)CC(=O)NCCN(CC(=O)NCC(=O)O)C(=O)Cn2cc(C)c(=O)[nH]c2=O)c(=O)[nH]c1=O | Active | < 20 | < 20 | Active | < 20 | < 20
Cc1cn(CC(=O)N(CCNC(=O)CN(CCNC(=O)CN(CCNC(=O)CN(CCNC(=O)CN(CCNC(=O)CN(CCNC(=O)CN(CCNC(=O)CN(CCNC(=O)CN(CCNC(=O)CN(CCNC(=O)CN(CCNC(=O)CN(CCNC(=O)CN(CCNC(=O)CN(CCNC(=O)CN(CCNC(=O)CN(CCNC(=O)CN(CCNC(=O)CN(CCNC(=O)CN(CCNC(=O)CN(CCNC(=O)CN)C(=O)Cn2ccc(N)nc2=O)C(=O)Cn2ccc(=O)[nH]c2=O)C(=O)Cn2cnc3c(=O)[nH]c(N)nc32)C(=O)Cn2ccc(=O)[nH]c2=O)C(=O)Cn2ccc(N)nc2=O)C(=O)Cn2ccc(=O)[nH]c2=O)C(=O)Cn2cnc3c(=O)[nH]c(N)nc32)C(=O)Cn2cnc3c(=O)[nH]c(N)nc32)C(=O)Cn2ccc(N)nc2=O)C(=O)Cn2ccc(N)nc2=O)C(=O)Cn2cnc3c(N)ncnc32)C(=O)Cn2cnc3c(=O)[nH]c(N)nc32)C(=O)Cn2ccc(=O)[nH]c2=O)C(=O)Cn2ccc(N)nc2=O)C(=O)Cn2ccc(N)nc2=O)C(=O)Cn2cnc3c(N)ncnc32)C(=O)Cn2ccc(N)nc2=O)C(=O)Cn2cnc3c(N)ncnc32)C(=O)Cn2cnc3c(=O)[nH]c(N)nc32)CC(=O)NCCN(CC(=O)NCC(=O)O)C(=O)Cn2cc(C)c(=O)[nH]c2=O)c(=O)[nH]c1=O | Active | 100 | 50 | Active | 99 | 55
Cc1cn(CC(=O)N(CCNC(=O)CN(CCNC(=O)CN(CCNC(=O)CN(CCNC(=O)CN(CCNC(=O)CN(CCNC(=O)CN(CCNC(=O)CN(CCNC(=O)CN(CCNC(=O)CN(CCNC(=O)CN(CCNC(=O)CN(CCNC(=O)CN(CCNC(=O)CN(CCNC(=O)CN(CCNC(=O)CN(CCNC(=O)CN(CCNC(=O)CN(CCNC(=O)CN(CCNC(=O)CN(CCNC(=O)CN)C(=O)Cn2cnc3c(=O)[nH]c(N)nc32)C(=O)Cn2cnc3c(=O)[nH]c(N)nc32)C(=O)Cn2cnc3c(=O)[nH]c(N)nc32)C(=O)Cn2ccc(N)nc2=O)C(=O)Cn2ccc(N)nc2=O)C(=O)Cn2ccc(=O)[nH]c2=O)C(=O)Cn2ccc(N)nc2=O)C(=O)Cn2ccc(N)nc2=O)C(=O)Cn2ccc(N)nc2=O)C(=O)Cn2ccc(=O)[nH]c2=O)C(=O)Cn2cnc3c(N)ncnc32)C(=O)Cn2cnc3c(=O)[nH]c(N)nc32)C(=O)Cn2cnc3c(N)ncnc32)C(=O)Cn2cnc3c(=O)[nH]c(N)nc32)C(=O)Cn2cnc3c(=O)[nH]c(N)nc32)C(=O)Cn2cnc3c(N)ncnc32)C(=O)Cn2cnc3c(=O)[nH]c(N)nc32)C(=O)Cn2cnc3c(=O)[nH]c(N)nc32)C(=O)Cn2cnc3c(N)ncnc32)CC(=O)NCCN(CC(=O)NCC(=O)O)C(=O)Cn2cc(C)c(=O)[nH]c2=O)c(=O)[nH]c1=O | Active | < 20 | < 20 | Active | < 20 | < 20
Cc1cn(CC(=O)N(CCNC(=O)CN(CCNC(=O)CN(CCNC(=O)CN(CCNC(=O)CN(CCNC(=O)CN(CCNC(=O)CN(CCNC(=O)CN(CCNC(=O)CN(CCNC(=O)CN(CCNC(=O)CN(CCNC(=O)CN(CCNC(=O)CN(CCNC(=O)CN(CCNC(=O)CN(CCNC(=O)CN(CCNC(=O)CN(CCNC(=O)CN(CCNC(=O)CN(CCNC(=O)CN(CCNC(=O)CN)C(=O)Cn2cnc3c(N)ncnc32)C(=O)Cn2cnc3c(=O)[nH]c(N)nc32)C(=O)Cn2cnc3c(=O)[nH]c(N)nc32)C(=O)Cn2cnc3c(N)ncnc32)C(=O)Cn2cnc3c(=O)[nH]c(N)nc32)C(=O)Cn2cnc3c(=O)[nH]c(N)nc32)C(=O)Cn2ccc(N)nc2=O)C(=O)Cn2cnc3c(=O)[nH]c(N)nc32)C(=O)Cn2ccc(=O)[nH]c2=O)C(=O)Cn2ccc(=O)[nH]c2=O)C(=O)Cn2cnc3c(=O)[nH]c(N)nc32)C(=O)Cn2ccc(=O)[nH]c2=O)C(=O)Cn2ccc(=O)[nH]c2=O)C(=O)Cn2cnc3c(N)ncnc32)C(=O)Cn2cnc3c(=O)[nH]c(N)nc32)C(=O)Cn2cnc3c(N)ncnc32)C(=O)Cn2cnc3c(N)ncnc32)C(=O)Cn2cnc3c(N)ncnc32)C(=O)Cn2cnc3c(=O)[nH]c(N)nc32)CC(=O)NCCN(CC(=O)NCC(=O)O)C(=O)Cn2cc(C)c(=O)[nH]c2=O)c(=O)[nH]c1=O | Active | 68 | < 20 | Active | 52 | 34
Cc1cn(CC(=O)N(CCNC(=O)CN(CCNC(=O)CN(CCNC(=O)CN(CCNC(=O)CN(CCNC(=O)CN(CCNC(=O)CN(CCNC(=O)CN(CCNC(=O)CN(CCNC(=O)CN(CCNC(=O)CN(CCNC(=O)CN(CCNC(=O)CN(CCNC(=O)CN(CCNC(=O)CN(CCNC(=O)CN(CCNC(=O)CN(CCNC(=O)CN(CCNC(=O)CN(CCNC(=O)CN(CCNC(=O)CN)C(=O)Cn2cnc3c(=O)[nH]c(N)nc32)C(=O)Cn2ccc(N)nc2=O)C(=O)Cn2ccc(=O)[nH]c2=O)C(=O)Cn2cnc3c(=O)[nH]c(N)nc32)C(=O)Cn2ccc(N)nc2=O)C(=O)Cn2ccc(N)nc2=O)C(=O)Cn2ccc(=O)[nH]c2=O)C(=O)Cn2cnc3c(=O)[nH]c(N)nc32)C(=O)Cn2cnc3c(=O)[nH]c(N)nc32)C(=O)Cn2ccc(N)nc2=O)C(=O)Cn2ccc(N)nc2=O)C(=O)Cn2cnc3c(N)ncnc32)C(=O)Cn2cnc3c(=O)[nH]c(N)nc32)C(=O)Cn2ccc(=O)[nH]c2=O)C(=O)Cn2ccc(N)nc2=O)C(=O)Cn2ccc(N)nc2=O)C(=O)Cn2cnc3c(N)ncnc32)C(=O)Cn2ccc(N)nc2=O)C(=O)Cn2cnc3c(N)ncnc32)CC(=O)NCCN(CC(=O)NCC(=O)O)C(=O)Cn2cc(C)c(=O)[nH]c2=O)c(=O)[nH]c1=O | Active | 28 | < 20 | Active | < 20 | < 20
Cc1cn(CC(=O)N(CCNC(=O)CN(CCNC(=O)CN(CCNC(=O)CN(CCNC(=O)CN(CCNC(=O)CN(CCNC(=O)CN(CCNC(=O)CN(CCNC(=O)CN(CCNC(=O)CN(CCNC(=O)CN(CCNC(=O)CN(CCNC(=O)CN(CCNC(=O)CN(CCNC(=O)CN(CCNC(=O)CN(CCNC(=O)CN(CCNC(=O)CN(CCNC(=O)CN(CCNC(=O)CN(CCNC(=O)CN)C(=O)Cn2ccc(=O)[nH]c2=O)C(=O)Cn2ccc(N)nc2=O)C(=O)Cn2ccc(N)nc2=O)C(=O)Cn2ccc(N)nc2=O)C(=O)Cn2ccc(=O)[nH]c2=O)C(=O)Cn2cnc3c(N)ncnc32)C(=O)Cn2cnc3c(=O)[nH]c(N)nc32)C(=O)Cn2cnc3c(N)ncnc32)C(=O)Cn2cnc3c(=O)[nH]c(N)nc32)C(=O)Cn2cnc3c(=O)[nH]c(N)nc32)C(=O)Cn2cnc3c(N)ncnc32)C(=O)Cn2cnc3c(=O)[nH]c(N)nc32)C(=O)Cn2cnc3c(=O)[nH]c(N)nc32)C(=O)Cn2cnc3c(N)ncnc32)C(=O)Cn2cnc3c(=O)[nH]c(N)nc32)C(=O)Cn2cnc3c(=O)[nH]c(N)nc32)C(=O)Cn2ccc(N)nc2=O)C(=O)Cn2cnc3c(=O)[nH]c(N)nc32)C(=O)Cn2ccc(=O)[nH]c2=O)CC(=O)NCCN(CC(=O)NCC(=O)O)C(=O)Cn2cc(C)c(=O)[nH]c2=O)c(=O)[nH]c1=O | Active | 48 | < 20 | Active | 41 | < 20
